# Measurements published in ChEMBL document CHEMBL4270599, “Synthesis of a 3'-C-ethynyl-β-d-ribofuranose purine nucleoside library: Discovery of C7-deazapurine analogs as potent antiproliferative nucleosides” (Eur J Med Chem, 2018).
# How the values were obtained:
# DU-145 = assay: Growth inhibition of human DU145 cells assessed as cell growth at 10^-4 M incubated for 48 hrs by sulforhodamine B assay relative to control; format: functional; details: DU-145, 48 h, read-out: Activity
# HOP-62 = assay: Growth inhibition of human HOP62 cells assessed as cell growth at 10^-8 M incubated for 48 hrs by sulforhodamine B assay relative to control; format: functional; details: HOP-62, 48 h, read-out: Activity
# SF-539 = assay: Cytotoxicity against human SF539 cells after 48 hrs by SRB assay; format: functional; details: SF-539, 48 h
# ACHN [1] = assay: Growth inhibition of human ACHN cells assessed as cell growth at 10^-4 M incubated for 48 hrs by sulforhodamine B assay relative to control; format: functional; details: read-out: Activity
# ACHN [2] = assay: Cytotoxicity against human ACHN cells after 48 hrs by SRB assay; format: functional
# TK-10 = assay: Cytotoxicity against human TK10 cells after 48 hrs by SRB assay; format: functional; details: TK-10, 48 h; for CC50: read-out: LC50 (the source's name)
# MCF7 = assay: Growth inhibition of human MCF7 cells assessed as cell growth at 10^-4 M incubated for 48 hrs by sulforhodamine B assay relative to control; format: functional; details: MCF7, 48 h, read-out: Activity
# HT-29 [3] = assay: Cytotoxicity against human HT-29 cells after 48 hrs by SRB assay; format: functional; details: HT-29, 48 h
# IGROV-1 = assay: Cytotoxicity against human IGROV1 cells after 48 hrs by SRB assay; format: functional; details: IGROV-1, 48 h; for CC50: read-out: LC50 (the source's name)
# KM12 [4] = assay: Growth inhibition of human KM12 cells assessed as cell growth at 10^-7 M incubated for 48 hrs by sulforhodamine B assay relative to control; format: functional; details: KM12, 48 h, read-out: Activity
# NCI-H23 = assay: Growth inhibition of human NCI-H23 cells assessed as cell growth at 10^-5 M incubated for 48 hrs by sulforhodamine B assay relative to control; format: functional; details: NCI-H23, 48 h, read-out: Activity
# OVCAR-5 = assay: Growth inhibition of human OVCAR5 cells assessed as cell growth at 10^-8 M incubated for 48 hrs by sulforhodamine B assay relative to control; format: functional; details: OVCAR-5, 48 h, read-out: Activity
# HCC 2998 = assay: Growth inhibition of human HCC2998 cells assessed as cell growth at 10^-8 M incubated for 48 hrs by sulforhodamine B assay relative to control; format: functional; details: HCC 2998, 48 h, read-out: Activity
# SW-620 = assay: Growth inhibition of human SW620 cells assessed as cell growth at 10^-6 M incubated for 48 hrs by sulforhodamine B assay relative to control; format: functional; details: SW-620, 48 h, read-out: Activity
# KM12 [5] = assay: Growth inhibition of human KM12 cells assessed as cell growth at 10^-5 M incubated for 48 hrs by sulforhodamine B assay relative to control; format: functional; details: KM12, 48 h, read-out: Activity
# UACC-257 = assay: Growth inhibition of human UACC257 cells assessed as cell growth at 10^-8 M incubated for 48 hrs by sulforhodamine B assay relative to control; format: functional; details: UACC-257, 48 h, read-out: Activity
# SR = assay: Growth inhibition of human SR cells assessed as cell growth at 10^-4 M incubated for 48 hrs by sulforhodamine B assay relative to control; format: functional; details: read-out: Activity
# LOX IMVI = assay: Growth inhibition of human LOXIMVI cells assessed as cell growth at 10^-8 M incubated for 48 hrs by sulforhodamine B assay relative to control; format: functional; details: read-out: Activity
# A498 = assay: Growth inhibition of human A498 cells assessed as cell growth at 10^-6 M incubated for 48 hrs by sulforhodamine B assay relative to control; format: functional; details: A498, 48 h, read-out: Activity
# NCI/ADR-RES [6] = assay: Growth inhibition of human NCI/ADR-RES cells assessed as cell growth at 10^-4 M incubated for 48 hrs by sulforhodamine B assay relative to control; format: functional; details: read-out: Activity
# U-251 = assay: Growth inhibition of human U251 cells assessed as cell growth at 10^-5 M incubated for 48 hrs by sulforhodamine B assay relative to control; format: functional; details: U-251, 48 h, read-out: Activity
# HL-60(TB) = assay: Cytotoxicity against human HL-60(TB) cells after 48 hrs by SRB assay; format: functional; details: HL-60, 48 h; for CC50: read-out: pLC50 (the source's name) (converted)
# NCI/ADR-RES [7] = assay: Growth inhibition of human NCI/ADR-RES cells assessed as cell growth at 10^-5 M incubated for 48 hrs by sulforhodamine B assay relative to control; format: functional; details: read-out: Activity
# L1210 = assay: Antiproliferative activity against mouse L1210 cells after 48 hrs by Coulter counter method; format: functional, cell-based; details: L1210, 48 h
# In short: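 Cell count assay in 96-well microtiter plates; (5–7.5) × 10⁴ tumor cells per well plus test compound. Cells proliferated at 37 °C in humidified CO₂-controlled atmosphere, 48 h for murine leukemia L1210, 72 h for human lymphocytic CEM and cervix carcinoma HeLa. Counted by Coulter counter; IC₅₀ is the concentration that inhibits proliferation by 50%.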
# HT-29 [8] = assay: Growth inhibition of human HT-29 cells assessed as cell growth at 10^-6 M incubated for 48 hrs by sulforhodamine B assay relative to control; format: functional; details: HT-29, 48 h, read-out: Activity
# SK-MEL-28 = assay: Growth inhibition of human SK-MEL-28 cells assessed as cell growth at 10^-7 M incubated for 48 hrs by sulforhodamine B assay relative to control; format: functional; details: SK-MEL-28, 48 h, read-out: Activity
# NCI-H226 = assay: Growth inhibition of human NCI-H226 cells assessed as cell growth at 10^-4 M incubated for 48 hrs by sulforhodamine B assay relative to control; format: functional; details: NCI-H226, 48 h, read-out: Activity
# SN12C = assay: Growth inhibition of human SN12C cells assessed as cell growth at 10^-7 M incubated for 48 hrs by sulforhodamine B assay relative to control; format: functional; details: read-out: Activity
# SNB-75 = assay: Growth inhibition of human SNB75 cells assessed as cell growth at 10^-8 M incubated for 48 hrs by sulforhodamine B assay relative to control; format: functional; details: SNB-75, 48 h, read-out: Activity
# UO-31 = assay: Cytotoxicity against human UO31 cells after 48 hrs by SRB assay; format: functional; details: UO-31, 48 h
# UACC-62 = assay: Growth inhibition of human UACC62 cells assessed as cell growth at 10^-7 M incubated for 48 hrs by sulforhodamine B assay relative to control; format: functional; details: UACC-62, 48 h, read-out: Activity
# [9] = read-out: LC50 (the source's name)
# [10] = read-out: pLC50 (the source's name) (converted)
structure (smiles),measurement,setting,value
C#C[C@@]1(O)[C@@H](CO)O[C@@H](n2ccc3c(N)ncnc32)[C@@H]1O,growth at 100 µM,DU-145,-48%
same,growth at 0.01 µM,HOP-62,87%
same,CC50,SF-539; [9],11.6 µM
same,TGI,SF-539; read-out: TGI,4.44 µM
same,GI50,SF-539; read-out: pGI50 (converted),1910 nM
same,CC50,SF-539; [10],11.7 µM
same,TGI,SF-539; read-out: pTGI (converted),4.47 µM
same,growth at 100 µM,ACHN [1],-24%
same,GI50,ACHN [2],562 nM
same,CC50,ACHN [2]; [9],> 100 µM
same,TGI,ACHN [2]; read-out: TGI,4.48 µM
same,TGI,ACHN [2]; read-out: pTGI (converted),4.47 µM
same,CC50,TK-10,> 100 µM
same,TGI,TK-10; read-out: TGI,9.48 µM
same,GI50,TK-10; read-out: pGI50 (converted),2630 nM
same,TGI,TK-10; read-out: pTGI (converted),9.55 µM
same,growth at 100 µM,MCF7,-53%
same,CC50,HT-29 [3]; [9],> 100 µM
same,TGI,HT-29 [3]; read-out: TGI,10 µM
same,GI50,HT-29 [3]; read-out: pGI50 (converted),977 nM
same,TGI,HT-29 [3]; read-out: pTGI (converted),10 µM
same,CC50,IGROV-1,> 100 µM
same,TGI,IGROV-1; read-out: TGI,5.85 µM
same,GI50,IGROV-1; read-out: pGI50 (converted),1450 nM
same,TGI,IGROV-1; read-out: pTGI (converted),5.89 µM
same,growth at 0.1 µM,KM12 [4],102%
same,growth at 10 µM,NCI-H23,-32%
same,growth at 0.01 µM,OVCAR-5,87%
same,growth at 0.01 µM,HCC 2998,99%
same,growth at 1 µM,SW-620,38%
same,growth at 10 µM,KM12 [5],2%
same,growth at 0.01 µM,UACC-257,100%
same,growth at 100 µM,SR,11%
same,growth at 0.01 µM,LOX IMVI,98%
same,growth at 1 µM,A498,80%
same,growth at 100 µM,NCI/ADR-RES [6],-9%
same,growth at 10 µM,U-251,2%
same,TGI,HL-60(TB); read-out: TGI,5.49 µM
same,GI50,HL-60(TB); read-out: pGI50 (converted),1580 nM
same,CC50,HL-60(TB),> 100 µM
same,TGI,HL-60(TB); read-out: pTGI (converted),5.5 µM
same,growth at 10 µM,NCI/ADR-RES [7],-7%
same,IC50,L1210,380 nM
same,growth at 1 µM,HT-29 [8],49%
same,growth at 0.1 µM,SK-MEL-28,97%
same,growth at 100 µM,NCI-H226,-61%
same,growth at 0.1 µM,SN12C,96%
same,growth at 0.01 µM,SNB-75,86%
same,TGI,UO-31; read-out: TGI,3.58 µM
same,GI50,UO-31; read-out: pGI50 (converted),1410 nM
same,TGI,UO-31; read-out: pTGI (converted),3.55 µM
same,growth at 0.1 µM,UACC-62,101%
C#C[C@@]1(O)[C@@H](CO)O[C@@H](n2cc(I)c3c(N)ncnc32)[C@@H]1O,growth at 100 µM,DU-145,7 to 10%
same,growth at 0.01 µM,HOP-62,83 to 89%
same,GI50,SF-539; read-out: GI50,304 to 471 nM
same,CC50,SF-539; [9],28.6 to 31.3 µM
same,TGI,SF-539; read-out: TGI,2.18 to 2.98 µM
same,growth at 100 µM,ACHN [1],1%
same,GI50,ACHN [2],316 nM
same,TGI,ACHN [2]; read-out: TGI,> 100 µM
same,CC50,ACHN [2]; [10],> 100 µM
same,TGI,ACHN [2]; read-out: pTGI (converted),> 100 µM
same,GI50,TK-10; read-out: GI50,551 to 572 nM
same,CC50,TK-10,> 100 µM
same,TGI,TK-10; read-out: TGI,5.51 µM
same,TGI,TK-10; read-out: pTGI (converted),5.5 µM
same,growth at 100 µM,MCF7,1 to 3%
same,GI50,HT-29 [3]; read-out: GI50,14.2 to 39.7 nM
same,TGI,HT-29 [3]; read-out: TGI,3.3 to 6.84 µM
same,CC50,HT-29 [3]; [10],> 100 µM
same,CC50,IGROV-1,> 100 µM
same,growth at 0.1 µM,KM12 [4],49 to 50%
same,growth at 10 µM,NCI-H23,-16%
same,growth at 0.01 µM,OVCAR-5,79 to 80%
same,growth at 0.01 µM,HCC 2998,87 to 90%
same,growth at 1 µM,SW-620,12 to 17%
same,growth at 10 µM,KM12 [5],3 to 12%
same,growth at 0.01 µM,UACC-257,89 to 91%
same,growth at 0.01 µM,LOX IMVI,85 to 93%
same,growth at 1 µM,A498,1 to 29%
same,growth at 100 µM,NCI/ADR-RES [6],-2%
same,growth at 10 µM,U-251,4%
same,GI50,HL-60(TB); read-out: GI50,31.5 to 67.8 nM
same,TGI,HL-60(TB); read-out: TGI,0.2 to 0.343 µM
same,CC50,HL-60(TB),> 100 µM
same,growth at 10 µM,NCI/ADR-RES [7],-4%
same,IC50,L1210,56 nM
same,growth at 1 µM,HT-29 [8],9 to 13%
same,growth at 0.1 µM,SK-MEL-28,86 to 88%
same,growth at 100 µM,NCI-H226,4 to 16%
same,growth at 0.1 µM,SN12C,43 to 54%
same,growth at 0.01 µM,SNB-75,74 to 83%
same,GI50,UO-31; read-out: GI50,79.1 to 103 nM
same,CC50,UO-31; [9],> 100 µM
same,TGI,UO-31; read-out: TGI,3.07 to 3.3 µM
same,growth at 0.1 µM,UACC-62,81 to 84%
